Test results as given in ChEMBL document CHEMBL1629444, “DNA-dependent protein kinase (DNA-PK) inhibitors. Synthesis and biological activity of quinolin-4-one and pyridopyrimidin-4-one surrogates for the chromen-4-one chemotype” (J Med Chem, 2010).
pIC50: −log10 of the molar value.

Tests used:
[1] = Inhibition of DNA-PK isolated from human HeLa cell extract assessed as reduction in p53 Ser15 phosphorylation by chemiluminescence assay; type: cell-free
HeLa [2] = assay: Potentiation of ionizing radiation-induced cytotoxicity in human HeLa cells assessed as dose modification ratio at 0.5 uM pretreated 1 hr before 2 Gy ionizing radiation by Giemsa staining relative untreated control; type: functional
Method in brief: (§1)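 HeLa cells seeded in six-well dishes and left overnight at 37 °C/5% CO2. Compound or vehicle given 1 h before a single 2 Gy X-ray dose, then incubated overnight. Medium replaced without compound and cells grown 6-8 days. Colonies Giemsa-stained and counted automatically. DMR is % survival at 2 Gy without compound divided by % survival at 2 Gy with compound.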

HeLa [3] = assay: Potentiation of ionizing radiation-induced cytotoxicity in human HeLa cells assessed as dose modification ratio at 0.1 uM pretreated 1 hr before 2 Gy ionizing radiation by Giemsa staining relative untreated control; type: functional; method in brief: as §1

Structure (SMILES) | pIC50 [1] | Ratio (HeLa [2]) | Ratio (HeLa [3])
O=C(CCN1CCCCC1)Nc1ccc(-c2cccn3c(=O)cc(N4CCOCC4)nc23)c2sc3ccccc3c12 | 7.55 | 14.3 | 14.3
O=C(CN1CCN(CCOCCO)CC1)Nc1ccc(-c2cccn3c(=O)cc(N4CCOCC4)nc23)c2sc3ccccc3c12 | 7.29 | 8.3 | 1
O=C(CN1CCNCC1)Nc1ccc(-c2cccn3c(=O)cc(N4CCOCC4)nc23)c2sc3ccccc3c12 | 7.60 | 6.2 | 1.5
O=C(CNCCCN1CCOCC1)Nc1ccc(-c2cccc3c(=O)cc(N4CCOCC4)[nH]c23)c2sc3ccccc3c12 | 7.19 | 4 | –
CCN1CCN(CC(=O)Nc2ccc(-c3cccc4c(=O)cc(N5CCOCC5)[nH]c34)c3oc4ccccc4c23)CC1 | 7.11 | 3.6 | 1.2
C[C@@H]1CN(CCC(=O)Nc2ccc(-c3cccn4c(=O)cc(N5CCOCC5)nc34)c3sc4ccccc4c23)C[C@H](C)O1 | 7.57 | 4.6 | 4.6
CC(=O)N1CCN(CCC(=O)Nc2ccc(-c3cccc4c(=O)cc(N5CCOCC5)[nH]c34)c3sc4ccccc4c23)CC1 | 7.68 | 2.6 | –
O=C(CN1CCN(CCO)CC1)Nc1ccc(-c2cccn3c(=O)cc(N4CCOCC4)nc23)c2oc3ccccc3c12 | 7.77 | 5.8 | 1.3
COCCN1CCN(CC(=O)Nc2ccc(-c3cccc4c(=O)cc(N5CCOCC5)[nH]c34)c3oc4ccccc4c23)CC1 | 7.17 | 1.4 | 1.1
O=C(CN1CCN(CCO)CC1)Nc1ccc(-c2cccc3c(=O)cc(N4CCOCC4)[nH]c23)c2sc3ccccc3c12 | 7.74 | 2.1 | –
CN1CCN(CC(=O)Nc2ccc(-c3cccc4c(=O)cc(N5CCOCC5)[nH]c34)c3oc4ccccc4c23)CC1 | 6.94 | 1.6 | 1.2
CCN1CCN(CC(=O)Nc2ccc(-c3cccn4c(=O)cc(N5CCOCC5)nc34)c3oc4ccccc4c23)CC1 | 7.54 | 6.4 | 1.1
O=C(CN1CCN(c2ccccn2)CC1)Nc1ccc(-c2cccn3c(=O)cc(N4CCOCC4)nc23)c2sc3ccccc3c12 | 6.76 | 3.9 | –
O=C(CN1CCN(CCO)CC1)Nc1ccc(-c2cccc3c(=O)cc(N4CCOCC4)[nH]c23)c2oc3ccccc3c12 | 7.41 | 1.5 | 1.3
CC(C)NC(=O)CN1CCN(CC(=O)Nc2ccc(-c3cccn4c(=O)cc(N5CCOCC5)nc34)c3sc4ccccc4c23)CC1 | 7.60 | 7.3 | –
O=C(CN1CCOCC1)Nc1ccc(-c2cccc3c(=O)cc(N4CCOCC4)[nH]c23)c2sc3ccccc3c12 | 7.22 | 3.1 | –
O=C(CCN1CCOCC1)Nc1ccc(-c2cccn3c(=O)cc(N4CCOCC4)nc23)c2sc3ccccc3c12 | 7.07 | 6.2 | 6.2
O=C(CCN1CCOCC1)Nc1ccc(-c2cccn3c(=O)cc(N4CCOCC4)nc23)c2oc3ccccc3c12 | 7.11 | 6.3 | 1.3
CCN1CCN(CC(=O)Nc2ccc(-c3cccc4c(=O)cc(N5CCOCC5)[nH]c34)c3sc4ccccc4c23)CC1 | 7.21 | 3.4 | –
O=C(CN1CCN(c2ccccn2)CC1)Nc1ccc(-c2cccc3c(=O)cc(N4CCOCC4)[nH]c23)c2sc3ccccc3c12 | 7.72 | 5.8 | –
CC(C)NC(=O)CN1CCN(CC(=O)Nc2ccc(-c3cccn4c(=O)cc(N5CCOCC5)nc34)c3oc4ccccc4c23)CC1 | 7.44 | 13 | 1.7
CCN1CCN(CC(=O)Nc2ccc(-c3cccc4c(=O)cc(N5CCOCC5)oc34)c3sc4ccccc4c23)CC1 | 8.22 | – | 3.2
C[C@@H]1CN(CC(=O)Nc2ccc(-c3cccn4c(=O)cc(N5CCOCC5)nc34)c3oc4ccccc4c23)C[C@H](C)O1 | 7.82 | 3 | 1
CN1CCN(CC(=O)Nc2ccc(-c3cccn4c(=O)cc(N5CCOCC5)nc34)c3oc4ccccc4c23)CC1 | 7.52 | 4.3 | 1.1
O=C(CCNCC1CCCO1)Nc1ccc(-c2cccn3c(=O)cc(N4CCOCC4)nc23)c2sc3ccccc3c12 (stereo not drawn) | 7.11 | 4.3 | 4.3
O=C(CN(CCO)CCO)Nc1ccc(-c2cccn3c(=O)cc(N4CCOCC4)nc23)c2sc3ccccc3c12 | 7.54 | 3.8 | 1.1
C[C@@H]1CN(CC(=O)Nc2ccc(-c3cccc4c(=O)cc(N5CCOCC5)[nH]c34)c3oc4ccccc4c23)C[C@H](C)O1 | 7.43 | 1.6 | 1.1
COCCN1CCN(CC(=O)Nc2ccc(-c3cccc4c(=O)cc(N5CCOCC5)[nH]c34)c3sc4ccccc4c23)CC1 | 7.48 | 8.2 | 1.2

Structure (SMILES) | pIC50 [1] | Ratio (HeLa [2]) | Ratio (HeLa [3])
C[C@@H]1CN(CCC(=O)Nc2ccc(-c3cccc4c(=O)cc(N5CCOCC5)[nH]c34)c3oc4ccccc4c23)C[C@H](C)O1 | 6.82 | 0.9 | 0.8
NCC(=O)Nc1ccc(-c2cccc3c(=O)cc(N4CCOCC4)[nH]c23)c2sc3ccccc3c12 | 6.70 | 2.6 | –
O=C(CCN1CCCCC1)Nc1ccc(-c2cccn3c(=O)cc(N4CCOCC4)nc23)c2oc3ccccc3c12 | 7.68 | 1 | 2.5
O=C(CCN1CCCCC1)Nc1ccc(-c2cccc3c(=O)cc(N4CCOCC4)[nH]c23)c2sc3ccccc3c12 | 7.29 | 2.9 | –
O=C(CN1CCN(CCO)CC1)Nc1ccc(-c2cccn3c(=O)cc(N4CCOCC4)nc23)c2sc3ccccc3c12 | 7.72 | 13.6 | 1.4
COc1ccc(CNCCC(=O)Nc2ccc(-c3cccn4c(=O)cc(N5CCOCC5)nc34)c3sc4ccccc4c23)cc1 | 7.92 | 6.7 | 6.7
O=C(CCN1CCCCC1)Nc1ccc(-c2cccc3c(=O)cc(N4CCOCC4)[nH]c23)c2oc3ccccc3c12 | 6.50 | 1.1 | 1
O=C(CN1CCOCC1)Nc1ccc(-c2cccn3c(=O)cc(N4CCOCC4)nc23)c2oc3ccccc3c12 | 7.23 | 2.3 | 1.4
O=C(CN1CCOCC1)Nc1ccc(-c2cccn3c(=O)cc(N4CCOCC4)nc23)c2sc3ccccc3c12 | 8.10 | 9.9 | 3.5
CCN1CCN(CC(=O)Nc2ccc(-c3cccn4c(=O)cc(N5CCOCC5)nc34)c3sc4ccccc4c23)CC1 | 7.74 | 7.7 | 1.4
CC(=O)N1CCN(CCC(=O)Nc2ccc(-c3cccn4c(=O)cc(N5CCOCC5)nc34)c3sc4ccccc4c23)CC1 | 7.49 | 2.1 | 2.1
CC(C)NC(=O)CN1CCN(CC(=O)Nc2ccc(-c3cccc4c(=O)cc(N5CCOCC5)[nH]c34)c3oc4ccccc4c23)CC1 | 7.26 | 1.6 | 1.4
O=C(CN1CCNCC1)Nc1ccc(-c2cccc3c(=O)cc(N4CCOCC4)[nH]c23)c2sc3ccccc3c12 | 6.88 | 2.2 | –
O=C(CCNCC1CCCO1)Nc1ccc(-c2cccc3c(=O)cc(N4CCOCC4)[nH]c23)c2sc3ccccc3c12 (stereo not drawn) | 6.99 | 2.1 | –
C[C@@H]1CN(CCC(=O)Nc2ccc(-c3cccn4c(=O)cc(N5CCOCC5)nc34)c3oc4ccccc4c23)C[C@H](C)O1 | 7.15 | 4.1 | 0.9
O=C(CCN1CCCCCC1)Nc1ccc(-c2cccc3c(=O)cc(N4CCOCC4)[nH]c23)c2sc3ccccc3c12 | 6.85 | 2.2 | –
O=c1cc(N2CCOCC2)oc2c1ccc1ccccc12 | 6.64 | – | –
O=C(CCN1CCOCC1)Nc1ccc(-c2cccc3c(=O)cc(N4CCOCC4)[nH]c23)c2sc3ccccc3c12 | 6.75 | 2.8 | –
CN1CCN(CC(=O)Nc2ccc(-c3cccn4c(=O)cc(N5CCOCC5)nc34)c3sc4ccccc4c23)CC1 | 7.62 | 9.2 | 2.4
C[C@@H]1CN(CC(=O)Nc2ccc(-c3cccn4c(=O)cc(N5CCOCC5)nc34)c3sc4ccccc4c23)C[C@H](C)O1 | 8.15 | 15.1 | –
COCCN1CCN(CC(=O)Nc2ccc(-c3cccn4c(=O)cc(N5CCOCC5)nc34)c3sc4ccccc4c23)CC1 | 7.66 | 14.4 | 4
O=C(CN1CCOCC1)Nc1ccc(-c2cccc3c(=O)cc(N4CCOCC4)[nH]c23)c2oc3ccccc3c12 | 6.95 | 1.6 | 1.1
CN1CCN(CC(=O)Nc2ccc(-c3cccc4c(=O)cc(N5CCOCC5)[nH]c34)c3sc4ccccc4c23)CC1 | 7.37 | 2.5 | –
O=c1cc(N2CCOCC2)nc2c3ccccc3ccn12 | 6.55 | – | –
C[C@@H]1CN(CCC(=O)Nc2ccc(-c3cccc4c(=O)cc(N5CCOCC5)[nH]c34)c3sc4ccccc4c23)C[C@H](C)O1 | 7.85 | 2.2 | –
O=C(CCNCCCN1CCOCC1)Nc1ccc(-c2cccn3c(=O)cc(N4CCOCC4)nc23)c2sc3ccccc3c12 | 7.54 | 1.7 | 1.7
O=C(CCNCC1CCCO1)Nc1ccc(-c2cccn3c(=O)cc(N4CCOCC4)nc23)c2oc3ccccc3c12 (stereo not drawn) | 7.12 | 7.4 | 1.3
